Test results taken from ChEMBL document CHEMBL4340518, “Synthesis, structure-activity relationship and in vitro pharmacodynamics of A-ring modified caged xanthones in a preclinical model of inflammatory breast cancer” (Eur J Med Chem, 2019).
Active and inactive are the calls of the source. The rule behind the calls is not given here.

Assays:
[1] = test system: Breast carcinoma cell; experiment: Cytotoxicity against patient derived inflammatory breast cancer cell spheroids assessed as increase in spheroid dissolution at 2.5 uM incubated for 24 hrs by bright field microscopic based Spheroids MARY-X assay; type: functional, Homo sapiens
In short: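 MARY-X spheroids (40–100 μm) grown in MEM + 10% heat-inactivated FBS, penicillin/streptomycin, 37 °C, 5% CO2. Plated at 30–50 spheroids/well and exposed in replicates to 2.5 μM or DMSO vehicle for 24 h. Brightfield imaging scored deviation from the well-circumscribed spheroid edge, graded as no, low, moderate or complete response.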

[2] = test system: Breast carcinoma cell; experiment: Cytotoxicity against patient derived inflammatory breast cancer cell spheroids assessed as increase in spheroid dissolution incubated for 24 hrs by bright field microscopic based Spheroids MARY-X assay; type: functional; details: Homo sapiens
In short: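 MARY-X spheroids (40–100 μm; MEM, 10% heat-inactivated FBS, antibiotics, 37 °C, 5% CO2) were seeded at 30–50/well. Treated in replicates for 24 h with nine concentrations, 0.25–2.25 μM in 0.25 μM steps made by serial dilution, or DMSO. ImageJ circularity from brightfield images gave dose-response curves, from which IC50 was fitted.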

[3] = test system: Breast carcinoma cell; experiment: Cytotoxicity against patient derived inflammatory breast cancer cell spheroids assessed as increase in spheroid dissolution incubated for 24 hrs by propidium iodide/Acridine orange staining based dual-fluorescence viability assay; type: functional; details: Homo sapiens
[4] = test system: Breast carcinoma cell; experiment: Potency index, ratio of IC50 for taxol to IC50 for test compound for cytotoxicity against patient derived inflammatory breast cancer cell spheroids assessed as increase in spheroid dissolution incubated for 24 hrs by propidium iodide/Acridine orange staining based dual-fluorescence viability assay; type: functional, Homo sapiens
[5] = test system: Breast carcinoma cell; experiment: Induction of apoptosis in patient derived inflammatory breast cancer cell spheroids assessed as increase in loss of well-circumscribed spheroid edge at 2.5 uM incubated for 3 hrs by bright field microscopic analysis; type: functional, cell-based; details: Homo sapiens
In short: (§1)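 Spheroids were embedded in Matrigel plugs (Matrigel:spheroids in medium 2:1) on coverslips and set for 30 min at 37 °C. They were exposed to 2.5 μM or DMSO for 3 h, with brightfield checks of edge loss. Plugs were fixed in 4% PFA 30 min RT, permeabilized with 2% Triton X-100 15 min, and blocked with 3% goat serum 30 min. Staining used Alexa488 anti-Ki67 (1:10) and anti-cPARP (1:100), 4 °C 24 h, then Cy5 anti-rabbit (4 µg/ml), 4 °C 24 h, and DAPI mountant. ApoTome z-stack fluorescence imaging followed.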

[6] = test system: Breast carcinoma cell; experiment: Induction of apoptosis in patient derived inflammatory breast cancer cell spheroids assessed as increase in pyknotic nuclei at 2.5 uM incubated for 3 hrs by DAPI staining based fluorescence microscopic analysis; type: functional; details: Homo sapiens; in short: as §1
[7] = test system: Breast carcinoma cell; experiment: Induction of apoptosis in patient derived inflammatory breast cancer cell spheroids assessed as localization of cleaved PARP at 2.5 uM incubated for 3 hrs by c-PARP staining based fluorescence microscopic analysis; type: functional; details: Homo sapiens; in short: as §1
[8] = test system: Breast carcinoma cell; experiment: Antiproliferative activity against patient derived inflammatory breast cancer cell spheroids assessed as reduction in cell viability at 2.5 uM incubated for 3 hrs by ki-67 staining based fluorescence microscopic analysis; type: functional; details: Homo sapiens; in short: as §1

SMILES | Activity [1] [%] | IC50 [2] [nM] | Activity ([1]; Homo sapiens) | other results
CC(C)=CCC12OC(C)(C)C3CC(C=C4C(=O)c5ccccc5OC431)C2=O (centres undefined) | 100 | 630 |  | 
CC(=O)O[C@H]1C(=O)[C@@]2(C)[C@H]([C@H](OC(=O)c3ccccc3)[C@]3(O)C[C@H](OC(=O)[C@H](O)[C@@H](NC(=O)c4ccccc4)c4ccccc4)C(C)=C1C3(C)C)[C@]1(OC(C)=O)CO[C@@H]1C[C@@H]2O [PACLITAXEL] |  |  |  | IC50 [3]: 7800 nM
COc1ccc(OC)c2c1OC13C(=CC4CC1C(C)(C)OC3(CC=C(C)C)C4=O)C2=O (centres undefined) |  |  | inactive | 
CC(C)=CCC[C@]1(C)C=Cc2c(O)c3c(c(CC=C(C)C)c2O1)O[C@]12C(=C[C@@H]4C[C@H]1C(C)(C)O[C@@]2(C/C=C(/C)C(=O)O)C4=O)C3=O [GAMBOGIC ACID] |  |  |  | IC50 [3]: 420 nM; Ratio IC50 [4]: 20
CC(C)=CCC12OC(C)(C)C3CC(C=C4C(=O)c5c(O)cccc5OC431)C2=O (centres undefined) | 100 | 510 |  | IC50 [3]: 660 nM; Activity [5]: Active; Activity [6]: Active; Activity [7]: Active; Activity [8]: Active
CC(C)=CCC12OC(C)(C)C3CC(C=C4C(=O)c5c(F)cc(F)cc5OC431)C2=O (centres undefined) | 100 | 1120 |  | Activity [5]: Active; Activity [6]: Active; Activity [7]: Active; Activity [8]: Active
CC(C)=CCC12OC(C)(C)C3CC4(Oc5cc(F)cc(F)c5C(=O)C4=CC31)C2=O (centres undefined) | 100 | 890 |  | 
COCCOCCOCCOc1cccc2c1C(=O)C1=CC3CC4C(C)(C)OC(CC=C(C)C)(C3=O)C14O2 (centres undefined) |  |  | Active | 
CC(C)=CCC12OC(C)(C)C3CC(C=C4C(=O)c5c(O)cc(O)cc5OC431)C2=O (centres undefined) |  |  | inactive | 
COCOc1cc(O)c2c(c1)OC13C(=CC4CC1C(C)(C)OC3(CC=C(C)C)C4=O)C2=O (centres undefined) | 100 | 380 |  | Activity [5]: Active; Activity [6]: Active; Activity [7]: Active; Activity [8]: Active
CC(C)=CCC12OC(C)(C)C3CC(C=C4C(=O)C5=C(OC431)C(=O)C=CC5=O)C2=O (centres undefined) |  |  | inactive | 
CC(C)=CCC12OC(C)(C)C3CC(C=C4C(=O)c5ccc(O)cc5OC431)C2=O (centres undefined) |  |  | inactive | 
COCCOCCOCCOc1ccc2c(c1)OC13C(=CC4CC1C(C)(C)OC3(CC=C(C)C)C4=O)C2=O (centres undefined) |  |  | Active | 
COCCOCCOCCOc1cc(O)c2c(c1)OC13C(=CC4CC1C(C)(C)OC3(CC=C(C)C)C4=O)C2=O (centres undefined) |  |  | Active | 
COCCOCCOCCOc1cc(OCCOCCOCCOC)c2c(c1)OC13C(=CC4CC1C(C)(C)OC3(CC=C(C)C)C4=O)C2=O (centres undefined) |  |  | Active | 
